From ChEMBL document CHEMBL1139871, “Selective urokinase-type plasminogen activator inhibitors. 4. 1-(7-sulfonamidoisoquinolinyl)guanidines” (J Med Chem, 2007) come the findings set out here.

Values after ≈ are worked out from the molar mass of the structure shown.

A short description of data set [1]: Dissociation constant, pKa of the compound. Type of data set: physicochemical.
Data set [2] can be described thus: Solubility in phosphate buffered saline at pH 6.5. Type of data set: physicochemical. Put shortly:
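Solubility measured in phosphate-buffered saline, pH 6.5.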

For data set [3], the target named is Coagulation factor X (Homo sapiens) (UniProt P00742). The data set can be described thus: Inhibition of factor 10a at 10 uM. Put shortly: (§1)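 Human coagulation enzyme tested in a chromogenic enzyme assay. Percent inhibition was read at a single inhibitor concentration.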
A short description of data set [4]: Drug level in dermis of pig excisional wound model. Type of data set: ADME, tissue-based, Sus scrofa. As to conditions: in vivo, read-out: Activity. Summed up: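 Pig full-thickness wounds dosed topically once daily for 10 days with 1 mL of 10 mg/mL compound suspended in hydrogel (glycerol/water/F127/CMC). Animals killed on day 11. Wounds excised and dermal compound concentration determined.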

Data set [5] has as its target Tissue-type plasminogen activator (Homo sapiens, UniProt P00750). The data set can be described thus: Inhibition of human tPA. Put shortly: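 Human one-chain tPA 0.4 µg/mL (final) with 0.1 mg/mL tPA stimulator, preincubated 15 min at 37 °C with inhibitor in 75 mM Tris pH 8.1, 50 mM NaCl. Then 0.4 mM S-2288 (H-D-Ile-Pro-Arg-pNA) added, 60 min at 37 °C. A405 read after preincubation and after substrate incubation, background subtracted. IC50 from % inhibition vs concentration. Ki = IC50/(1+[S]/Km), Km 250 µM.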

For a further data set, the target named is Coagulation factor IX (Homo sapiens, UniProt P00740). The data set can be described thus: Inhibition of factor 9a at 12.5 uM. Put shortly:
as §1

A short description of data set [6]: Lipophilicity, log D at pH7.4. Type of data set: physicochemical. The note with it: buffer, pH 7.4.
For a further data set, the target named is Plasminogen (Homo sapiens, UniProt P00747). As to the kind of experiment: Inhibition of human plasmin. Put shortly:
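Human plasmin 0.7 µg/mL with 0.2 mM Chromozym-PL and varied inhibitor in Tris pH 8.1/NaCl buffer. Preincubated 15 min at 37 °C, then 30 min at 37 °C with substrate. A405 background-subtracted, % inhibition plotted for IC50.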

Sequence of Tissue-type plasminogen activator (P00750 whole entry): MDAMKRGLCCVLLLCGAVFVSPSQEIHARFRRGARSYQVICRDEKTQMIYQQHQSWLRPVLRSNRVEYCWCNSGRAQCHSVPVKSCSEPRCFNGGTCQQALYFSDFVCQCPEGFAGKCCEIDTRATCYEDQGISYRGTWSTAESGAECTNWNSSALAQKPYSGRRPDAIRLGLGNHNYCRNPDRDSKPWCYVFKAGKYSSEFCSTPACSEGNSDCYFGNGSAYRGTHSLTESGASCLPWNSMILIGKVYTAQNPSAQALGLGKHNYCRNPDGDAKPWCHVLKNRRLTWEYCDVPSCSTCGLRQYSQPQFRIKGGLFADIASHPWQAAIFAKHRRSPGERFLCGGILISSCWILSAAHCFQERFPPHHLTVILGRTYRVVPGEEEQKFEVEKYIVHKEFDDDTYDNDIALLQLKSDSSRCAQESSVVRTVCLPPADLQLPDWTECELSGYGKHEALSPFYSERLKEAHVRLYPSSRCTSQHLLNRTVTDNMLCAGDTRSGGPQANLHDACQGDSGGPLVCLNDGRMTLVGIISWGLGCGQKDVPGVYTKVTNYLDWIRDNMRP
Sequence of Coagulation factor IX (P00740 47-191 limits assumed): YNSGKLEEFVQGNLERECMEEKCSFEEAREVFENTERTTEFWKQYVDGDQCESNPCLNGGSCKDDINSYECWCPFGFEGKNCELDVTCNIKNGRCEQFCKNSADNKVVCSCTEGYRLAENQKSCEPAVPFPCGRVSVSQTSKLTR
Sequence of Coagulation factor IX (P00740 227-461 limits assumed): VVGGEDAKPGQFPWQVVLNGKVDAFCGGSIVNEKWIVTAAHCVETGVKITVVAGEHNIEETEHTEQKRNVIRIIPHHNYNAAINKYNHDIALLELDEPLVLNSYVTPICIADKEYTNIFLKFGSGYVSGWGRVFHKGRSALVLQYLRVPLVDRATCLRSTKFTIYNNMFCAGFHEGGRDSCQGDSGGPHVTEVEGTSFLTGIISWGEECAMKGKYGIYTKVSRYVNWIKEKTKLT
Sequence of Coagulation factor X (Homo sapiens) (P00742 41-179 limits assumed): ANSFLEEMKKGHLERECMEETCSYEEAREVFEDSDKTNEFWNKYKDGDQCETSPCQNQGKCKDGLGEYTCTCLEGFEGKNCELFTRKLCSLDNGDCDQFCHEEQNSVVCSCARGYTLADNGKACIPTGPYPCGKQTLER
Sequence of Coagulation factor X (Homo sapiens) (P00742 235-488 limits assumed): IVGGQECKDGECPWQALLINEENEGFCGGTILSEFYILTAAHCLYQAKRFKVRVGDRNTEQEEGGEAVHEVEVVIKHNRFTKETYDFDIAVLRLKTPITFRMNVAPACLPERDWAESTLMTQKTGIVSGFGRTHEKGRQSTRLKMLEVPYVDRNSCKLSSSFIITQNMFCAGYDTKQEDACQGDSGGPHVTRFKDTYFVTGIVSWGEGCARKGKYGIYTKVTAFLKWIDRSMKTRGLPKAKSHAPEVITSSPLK
Sequence of Plasminogen (P00747 97-580 limits assumed): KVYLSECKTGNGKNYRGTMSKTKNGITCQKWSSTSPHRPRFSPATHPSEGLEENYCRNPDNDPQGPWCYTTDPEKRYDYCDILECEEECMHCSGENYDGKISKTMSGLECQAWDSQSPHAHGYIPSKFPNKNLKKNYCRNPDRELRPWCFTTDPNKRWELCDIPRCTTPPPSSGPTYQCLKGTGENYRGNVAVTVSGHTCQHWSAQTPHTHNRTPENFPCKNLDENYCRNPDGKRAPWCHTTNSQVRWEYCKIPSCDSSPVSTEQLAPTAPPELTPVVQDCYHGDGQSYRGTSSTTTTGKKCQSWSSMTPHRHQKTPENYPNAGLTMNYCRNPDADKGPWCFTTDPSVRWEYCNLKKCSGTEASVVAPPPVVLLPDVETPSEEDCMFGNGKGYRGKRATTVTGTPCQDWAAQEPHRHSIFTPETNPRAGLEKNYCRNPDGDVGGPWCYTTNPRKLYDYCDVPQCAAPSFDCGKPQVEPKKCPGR
Sequence of Plasminogen (P00747 581-810 limits assumed): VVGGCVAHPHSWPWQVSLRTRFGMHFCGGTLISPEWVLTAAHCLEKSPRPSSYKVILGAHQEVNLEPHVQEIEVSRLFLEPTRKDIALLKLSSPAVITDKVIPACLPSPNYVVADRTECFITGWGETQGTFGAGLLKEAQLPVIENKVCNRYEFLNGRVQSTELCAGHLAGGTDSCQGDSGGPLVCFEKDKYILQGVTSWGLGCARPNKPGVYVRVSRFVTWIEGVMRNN

As a reminder, the pKa is the negative logarithm of the acid dissociation constant. A high value points to a weaker acid or stronger base. What is called solubility is the dissolved amount per volume that the medium holds. As usually defined, the inhibition is the share of the control response that was lost under treatment. Higher therefore signals strong suppression. Usually Ki stands for a dissociation constant, usually derived from enzyme kinetics or from competition with a known ligand. Higher therefore signals weaker binding. One may read the logD as the decadic logarithm of the distribution of all forms, ionised or not, between an organic phase and buffer at a given pH. Read a high logD as higher lipophilicity. Take `CC(C)(NS(=O)(=O)c1ccc2c(Cl)cnc(N=C(N)N)c2c1)C(=O)O`: the pKa in data set [1] is 3.4. Moreover, the solubility in data set [2] came to 2.3 µg/mL (≈ 5.96 µM). The inhibition in data set [3] was 0%; against Coagulation factor IX it was 13%. Also, the concentration in data set [4] amounted to 41.8 µM. In addition, the figures for the inhibitory constant (Ki) (in data set [5]; at Plasminogen) were 40 µM and 27 µM, respectively. In addition, the pH-dependent lipophilicity (logD) in data set [6] was 0.
